Data taken from ChEMBL document CHEMBL3124940, “Design, synthesis and biological evaluation of D-ring opened galantamine analogs as multifunctional anti-Alzheimer agents” (Eur J Med Chem, 2014).

Experiments:
Rattus norvegicus [1] = assay: Toxicity in Wistar rat assessed as total glutathione level in kidney at 1 umol/100 g body weight, ip by fluorometric analysis relative to control; format: organism-based; conditions: in vivo
Summary of the method: (§1)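 Rats dosed i.p.; tissues taken after 24 h. For GSH/GSSG, tissue homogenized in 11 volumes of 0.2 M sodium phosphate (5 mM EDTA, pH 8.0) plus 4 volumes of 25% metaphosphoric acid and centrifuged 12 000 × g, 4 °C, 30 min; supernatant read photometrically (GSH) or fluorometrically (GSSG). Lipid peroxidation products measured as TBARS in 19-volume ice-cold saline homogenates, fluorometrically.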

Rattus norvegicus [2] = assay: Toxicity in Wistar rat assessed as GSH level in liver at 6 umol/100 g body weight, ip by fluorometric analysis relative to control; format: organism-based; conditions: in vivo
Rattus norvegicus [3] = assay: Toxicity in Wistar rat assessed as liver weight at 1 umol/100 g body weight, ip relative to control; format: organism-based; conditions: in vivo
Rattus norvegicus [4] = assay: Toxicity in Wistar rat assessed as GSH level in brain at 1 umol/100 g body weight, ip by fluorometric analysis relative to control; format: organism-based; conditions: in vivo
Rattus norvegicus [5] = assay: Toxicity in Wistar rat assessed as kidney weight at 1 umol/100 g body weight, ip relative to control; format: organism-based; conditions: in vivo
Rattus norvegicus [6] = assay: Toxicity in Wistar rat assessed as ethoxyresorufin-O-deethylation activity in liver measured as resorufin level at 1 umol/100 g body weight, ip by fluorometric analysis relative to control; format: organism-based; conditions: in vivo
Summary of the method: (§2)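 Rats dosed i.p.; after 24 h, liver homogenized 1:3 w/v in 0.1 M sodium phosphate pH 7.4 and centrifuged at 9000 × g, 4 °C, 20 min. Supernatant protein determined by the Biuret method. Ethoxyresorufin-O-deethylation measured fluorometrically as resorufin formed.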

Rattus norvegicus [7] = assay: Toxicity in Wistar rat assessed as lipidperoxidation product level in brain at 6 umol/100 g body weight, ip by fluorometric analysis relative to control; format: organism-based; conditions: in vivo; summary of the method: as §1
Rattus norvegicus [8] = assay: Toxicity in Wistar rat assessed as body weight at 1 umol/100 g body weight, ip relative to control; format: organism-based; conditions: in vivo
Rattus norvegicus [9] = assay: Antialzheimer activity in Wistar rat scopolamine-induced cognition impairment model assessed as total exploration time at 1 umol/100 g body weight, ip treated for 5 mins prior to scopolamine-challenge by eight-arm radial maze test relative to control; format: functional
Summary of the method: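 Female 60-day-old Wistar rats (Han:Wist) trained in an eight-arm radial maze to error-free trials under 60 s on three consecutive days; each animal served as its own control. Test agent given i.p. in saline 5 min before scopolamine (0.05 mg/100 g b. wt., i.p. in saline). Errors plus baits not found after 10 min, and total searching time, recorded before and 20, 60, 120 min after scopolamine; n = 14, mean ± SEM.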

Rattus norvegicus [10] = assay: Toxicity in Wistar rat assessed as lipidperoxidation product level in liver at 6 umol/100 g body weight, ip relative to control; format: organism-based; conditions: in vivo
Rattus norvegicus [11] = assay: Toxicity in Wistar rat assessed as GSSG level in brain at 1 umol/100 g body weight, ip by fluorometric analysis relative to control; format: organism-based; conditions: in vivo; summary of the method: as §1
Rattus norvegicus [12] = assay: Toxicity in Wistar rat assessed as liver weight at 6 umol/100 g body weight, ip relative to control; format: organism-based; conditions: in vivo
Rattus norvegicus [13] = assay: Toxicity in Wistar rat assessed as total glutathione level in liver at 6 umol/100 g body weight, ip by fluorometric analysis relative to control; format: organism-based; conditions: in vivo
Summary of the method: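 Rats were dosed, killed 24 h later, and liver and other tissues were taken. Samples were homogenized in 11 vol 0.2 M sodium phosphate (5 mM EDTA, pH 8.0) plus 4 vol 25% metaphosphoric acid, then spun at 12 000 × g, 4 °C, 30 min. GSH was read photometrically and GSSG fluorometrically in the supernatant, alongside total glutathione.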

Rattus norvegicus [14] = assay: Toxicity in Wistar rat assessed as GSSG level in kidney at 1 umol/100 g body weight, ip by fluorometric analysis relative to control; format: organism-based; conditions: in vivo; summary of the method: as §1
Rattus norvegicus [15] = assay: Toxicity in Wistar rat assessed as ethoxyresorufin-O-deethylation activity in liver measured as resorufin level at 6 umol/100 g body weight, ip by fluorometric analysis relative to control; format: organism-based; conditions: in vivo; summary of the method: as §2
Rattus norvegicus [16] = assay: Toxicity in Wistar rat assessed as total glutathione level in brain at 6 umol/100 g body weight, ip by fluorometric analysis relative to control; format: organism-based; conditions: in vivo; summary of the method: as §1
Rattus norvegicus [17] = assay: Toxicity in Wistar rat assessed as GSH level in kidney at 6 umol/100 g body weight, ip by fluorometric analysis relative to control; format: organism-based; conditions: in vivo
Rattus norvegicus [18] = assay: Toxicity in Wistar rat assessed as GSSG level in brain at 6 umol/100 g body weight, ip by fluorometric analysis relative to control; format: organism-based; conditions: in vivo; summary of the method: as §1
Rattus norvegicus [19] = assay: Toxicity in Wistar rat assessed as change in movement at 1 umol/100 g body weight, ip; format: organism-based; conditions: in vivo
Rattus norvegicus [20] = assay: Toxicity in Wistar rat assessed as protein content in liver at 6 umol/100 g body weight, ip by Biuret method relative to control; format: organism-based; conditions: in vivo; summary of the method: as §2
Rattus norvegicus [21] = assay: Toxicity in Wistar rat assessed as total glutathione level in liver at 1 umol/100 g body weight, ip by fluorometric analysis relative to control; format: organism-based; conditions: in vivo; summary of the method: as §1
Rattus norvegicus [22] = assay: Toxicity in Wistar rat assessed as GSSG level in liver at 6 umol/100 g body weight, ip by fluorometric analysis relative to control; format: organism-based; conditions: in vivo; summary of the method: as §1
Rattus norvegicus [23] = assay: Toxicity in Wistar rat assessed as GSH level in kidney at 1 umol/100 g body weight, ip by fluorometric analysis relative to control; format: organism-based; conditions: in vivo
Rattus norvegicus [24] = assay: Toxicity in Wistar rat assessed as brain weight at 1 umol/100 g body weight, ip relative to control; format: organism-based; conditions: in vivo
Rattus norvegicus [25] = assay: Toxicity in Wistar rat assessed as GSH level in brain at 6 umol/100 g body weight, ip by fluorometric analysis relative to control; format: organism-based; conditions: in vivo
Rattus norvegicus [26] = assay: Toxicity in Wistar rat assessed as GSSG level in kidney at 6 umol/100 g body weight, ip by fluorometric analysis relative to control; format: organism-based; conditions: in vivo; summary of the method: as §1
Rattus norvegicus [27] = assay: Toxicity in Wistar rat assessed as total glutathione level in kidney at 6 umol/100 g body weight, ip by fluorometric analysis relative to control; format: organism-based; conditions: in vivo; summary of the method: as §1
Rattus norvegicus [28] = assay: Toxicity in Wistar rat assessed as body weight at 6 umol/100 g body weight, ip relative to control; format: organism-based; conditions: in vivo
Rattus norvegicus [29] = assay: Toxicity in Wistar rat assessed as brain weight at 6 umol/100 g body weight, ip relative to control; format: organism-based; conditions: in vivo
Rattus norvegicus [30] = assay: Toxicity in Wistar rat assessed as total glutathione level in brain at 1 umol/100 g body weight, ip by fluorometric analysis relative to control; format: organism-based; conditions: in vivo; summary of the method: as §1
Rattus norvegicus [31] = assay: Toxicity in Wistar rat assessed as ethylmorphine-N-demethylation activity in liver measured as formaldehyde level at 6 umol/100 g body weight, ip by photometric analysis relative to control; format: organism-based; conditions: in vivo
Rattus norvegicus [32] = assay: Toxicity in Wistar rat assessed as lipidperoxidation product level in liver at 1 umol/100 g body weight, ip relative to control; format: organism-based; conditions: in vivo
Rattus norvegicus [33] = assay: Toxicity in Wistar rat assessed as lipidperoxidation product level in kidney at 6 umol/100 g body weight, ip by fluorometric analysis relative to control; format: organism-based; conditions: in vivo; summary of the method: as §1
Rattus norvegicus [34] = assay: Toxicity in Wistar rat assessed as kidney weight at 6 umol/100 g body weight, ip relative to control; format: organism-based; conditions: in vivo
Rattus norvegicus [35] = assay: Toxicity in Wistar rat assessed as GSSG level in liver at 1 umol/100 g body weight, ip by fluorometric analysis relative to control; format: organism-based; conditions: in vivo; summary of the method: as §1
Rattus norvegicus [36] = assay: Toxicity in Wistar rat assessed as ethylmorphine-N-demethylation activity in liver measured as formaldehyde level at 1 umol/100 g body weight, ip by photometric analysis relative to control; format: organism-based; conditions: in vivo
Rattus norvegicus [37] = assay: Toxicity in Wistar rat assessed as GSH level in liver at 1 umol/100 g body weight, ip by fluorometric analysis relative to control; format: organism-based; conditions: in vivo
Rattus norvegicus [38] = assay: Toxicity in Wistar rat assessed as protein content in liver at 1 umol/100 g body weight, ip by Biuret method relative to control; format: organism-based; conditions: in vivo; summary of the method: as §2
Rattus norvegicus [39] = assay: Toxicity in Wistar rat scopolamine-induced cognition impairment model assessed as change in movement at 1 umol/100 g body weight, ip; format: organism-based; conditions: in vivo
Summary of the method: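 60-day-old female Wistar rats were trained in an eight-arm radial maze to no errors in under 60 s on 3 consecutive days; each rat served as its own control. Compound in saline was given i.p., then scopolamine (0.05 mg/100 g, saline, i.p.) 5 min later. Errors plus baits not found after 10 min and total searching time were recorded before and 20, 60 and 120 min after scopolamine; n = 14, mean ± SEM.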

Rattus norvegicus [40] = assay: Toxicity in Wistar rat assessed as ethoxycoumarin-O-deethylation activity in liver measured as 7-hydroxycoumarin level at 1 umol/100 g body weight, ip by fluorometric analysis relative to control; format: organism-based; conditions: in vivo
Rattus norvegicus [41] = assay: Toxicity in Wistar rat assessed as lipidperoxidation product level in brain at 1 umol/100 g body weight, ip by fluorometric analysis relative to control; format: organism-based; conditions: in vivo; summary of the method: as §1
Rattus norvegicus [42] = assay: Toxicity in Wistar rat assessed as lipidperoxidation product level in kidney at 1 umol/100 g body weight, ip by fluorometric analysis relative to control; format: organism-based; conditions: in vivo; summary of the method: as §1
Rattus norvegicus [43] = assay: Toxicity in Wistar rat assessed as ethoxycoumarin-O-deethylation activity in liver measured as 7-hydroxycoumarin level at 6 umol/100 g body weight, ip by fluorometric analysis relative to control; format: organism-based; conditions: in vivo

Nc1c2c(nc3ccccc13)CCCC2 [TACRINE]
Activity (Rattus norvegicus [1]): 1821 µg/g
Activity (Rattus norvegicus [2]): 2310 µg/g
Activity (Rattus norvegicus [3]): 6.8 g
Activity (Rattus norvegicus [4]): 665 µg/g
Activity (Rattus norvegicus [5]): 0.65 g
Activity (Rattus norvegicus [6]): 134 pmol/mg/min
Activity (Rattus norvegicus [7]): 154 nmol/g
Activity (Rattus norvegicus [8]): 228 g
Time (Rattus norvegicus [9]): 237 s
Activity (Rattus norvegicus [10]): 62 nmol/g
Activity (Rattus norvegicus [11]): 79.9 µg/g
Activity (Rattus norvegicus [12]): 6.2 g
Activity (Rattus norvegicus [13]): 3173 µg/g
Activity (Rattus norvegicus [14]): 170 µg/g
Activity (Rattus norvegicus [15]): 100 pmol/mg/min
Activity (Rattus norvegicus [16]): 822 µg/g
Activity (Rattus norvegicus [17]): 1457 µg/g
Activity (Rattus norvegicus [18]): 75.6 µg/g
Activity (Rattus norvegicus [19]): Toxic
Activity (Rattus norvegicus [20]): 65.5 mg/mL
Activity (Rattus norvegicus [21]): 3378 µg/g
Activity (Rattus norvegicus [22]): 431 µg/g
Activity (Rattus norvegicus [23]): 1480 µg/g
Activity (Rattus norvegicus [24]): 1.77 g
Activity (Rattus norvegicus [25]): 671 µg/g
Activity (Rattus norvegicus [26]): 171 µg/g
Activity (Rattus norvegicus [27]): 1800 µg/g
Activity (Rattus norvegicus [28]): 219 g
Activity (Rattus norvegicus [29]): 1.82 g
Activity (Rattus norvegicus [30]): 824 µg/g
Activity (Rattus norvegicus [31]): 0.44 nmol/mg/min
Activity (Rattus norvegicus [32]): 63.8 nmol/g
Activity (Rattus norvegicus [33]): 89.2 nmol/g
Activity (Rattus norvegicus [34]): 0.61 g
Activity (Rattus norvegicus [35]): 418 µg/g
Activity (Rattus norvegicus [36]): 0.6 nmol/mg/min
Activity (Rattus norvegicus [37]): 2542 µg/g
Activity (Rattus norvegicus [38]): 61.8 mg/mL
Activity (Rattus norvegicus [39]): Toxic
Activity (Rattus norvegicus [40]): 207 pmol/mg/min
Activity (Rattus norvegicus [41]): 123 nmol/g
Activity (Rattus norvegicus [42]): 87.4 nmol/g
Activity (Rattus norvegicus [43]): 197 pmol/mg/min
